≈ marks a conversion by molar mass, not a printed value.

The record followed here is ChEMBL document CHEMBL4732114, “Design and structural optimization of novel 2H-benzo[h]chromene derivatives that target AcrB and reverse bacterial multidrug resistance” (Eur J Med Chem, 2021).

Series [1] has as its target T1, Multidrug efflux pump subunit AcrB (Escherichia coli (strain K12)) (UniProt P31224).
T1 sequence (whole entry): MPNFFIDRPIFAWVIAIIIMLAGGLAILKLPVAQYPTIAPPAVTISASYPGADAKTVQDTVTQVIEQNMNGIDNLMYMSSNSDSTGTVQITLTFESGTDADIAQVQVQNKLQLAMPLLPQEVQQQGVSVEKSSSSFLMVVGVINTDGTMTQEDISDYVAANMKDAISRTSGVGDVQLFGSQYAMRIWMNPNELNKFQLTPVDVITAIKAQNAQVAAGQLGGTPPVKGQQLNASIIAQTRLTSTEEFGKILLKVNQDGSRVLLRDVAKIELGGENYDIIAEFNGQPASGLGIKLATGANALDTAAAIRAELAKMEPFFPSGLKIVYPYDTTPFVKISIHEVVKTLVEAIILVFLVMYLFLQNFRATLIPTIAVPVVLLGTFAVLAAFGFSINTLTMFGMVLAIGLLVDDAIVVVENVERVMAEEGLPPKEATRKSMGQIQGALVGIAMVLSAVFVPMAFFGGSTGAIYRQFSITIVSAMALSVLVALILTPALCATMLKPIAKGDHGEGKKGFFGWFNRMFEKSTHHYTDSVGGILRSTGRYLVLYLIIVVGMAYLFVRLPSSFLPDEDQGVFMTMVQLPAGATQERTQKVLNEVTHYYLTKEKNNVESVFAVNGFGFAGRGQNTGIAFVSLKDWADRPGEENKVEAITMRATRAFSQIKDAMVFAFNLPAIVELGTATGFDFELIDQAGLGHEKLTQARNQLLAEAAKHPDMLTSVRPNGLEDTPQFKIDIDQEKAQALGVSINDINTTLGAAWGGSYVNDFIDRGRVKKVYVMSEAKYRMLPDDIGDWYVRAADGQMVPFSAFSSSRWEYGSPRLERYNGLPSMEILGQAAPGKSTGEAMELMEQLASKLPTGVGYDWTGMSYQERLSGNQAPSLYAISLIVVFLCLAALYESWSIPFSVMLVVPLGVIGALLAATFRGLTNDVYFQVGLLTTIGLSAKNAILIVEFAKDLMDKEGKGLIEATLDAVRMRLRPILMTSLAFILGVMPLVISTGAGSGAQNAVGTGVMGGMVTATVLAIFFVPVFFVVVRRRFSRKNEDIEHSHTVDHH
The note with it: Escherichia coli BW25113; dose 64.0 µg/ml.

Series [2] addresses T1, Multidrug efflux pump subunit AcrB (Escherichia coli (strain K12)). Put plainly: Inhibition of AcrB in multidrug-resistant Escherichia coli BW25113 assessed as potentiation of erythromycin-induced antibacterial activity by measuring erythromycin MIC at 128 ug/ml by checkerboard titration method (reference value: 64 ug/ml). The note with it: dose 128.0 µg/ml.
Series [3] has the same target. Put plainly: Inhibition of AcrB in multidrug-resistant Escherichia coli BW25113 assessed as potentiation of chloramphenicol-induced antibacterial activity by measuring chloramphenicol MIC at 64 ug/ml by checkerboard titration method (reference value: 8 ug/ml). To be noted: dose 64.0 µg/ml.
A short description of series [4]: Toxicity in multidrug-resistant Escherichia coli BW25113 assessed as growth inhibition by two-fold broth dilution method.
In series [5] the target is T1, Multidrug efflux pump subunit AcrB (Escherichia coli (strain K12)). Put plainly: Inhibition of AcrB in multidrug-resistant Escherichia coli BW25113 assessed as potentiation of levofloxacin-induced antibacterial activity by measuring levofloxacin MIC at 32 ug/ml by checkerboard titration method (reference value: 0.06 ug/ml). The note with it: dose 32.0 µg/ml.
In series [6] the test system is Cell membrane. Put plainly: Induction of inner membrane permeabilization in wild type Escherichia coli BW25113 assessed as perturbation of proton motive force at 32 ug/ml measured after 10 mins in presence of CCCP and glucose by Di0C2(3) probe based fluorescence assay. To be noted: escherichia coli bw25113, 10 min, dose 32 µg/ml. The method in brief:
(§1)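 Cell suspensions were left untreated or exposed to 8-128 µg/mL compound for 10 min. DiOC₂(3) was then added and fluorescence followed to a plateau. Cells were re-energized with 0.5% glucose, and the rise in fluorescence was read as membrane-potential build-up. CCCP was added last to dissipate the potential.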

The nature of series [7]: Toxicity in multidrug-resistant Escherichia coli BW25113 harboring AcrB deletion mutant assessed as growth inhibition by two-fold broth dilution method. A general note: In broth dilution the organism is exposed to a series of concentrations in liquid medium.
The target of series [8] is T1, Multidrug efflux pump subunit AcrB (Escherichia coli (strain K12)). Put plainly: Inhibition of AcrB in multidrug-resistant Escherichia coli BW25113 assessed as potentiation of levofloxacin-induced antibacterial activity by measuring levofloxacin MIC at 8 ug/ml by checkerboard titration method (reference value: 0.06 ug/ml). To be noted: dose 8.0 µg/ml.
For series [9] the target is unchanged. To be noted: Escherichia coli BW25113; dose 16.0 µg/ml.
For series [10] the target is unchanged. As to the kind of experiment: Inhibition of AcrB in multidrug-resistant Escherichia coli BW25113 assessed as potentiation of erythromycin-induced antibacterial activity by measuring erythromycin MIC at 32 ug/ml by checkerboard titration method (reference value: 64 ug/ml). The note with it: dose 32.0 µg/ml.
The target is the same in series [11]. As to the kind of experiment: Inhibition of AcrB in multidrug-resistant Escherichia coli BW25113 assessed as potentiation of levofloxacin-induced antibacterial activity by measuring levofloxacin MIC at 128 ug/ml by checkerboard titration method (reference value: 0.06 ug/ml). To be noted: dose 128.0 µg/ml.
Series [12] has the same target. As to the kind of experiment: Inhibition of AcrB in multidrug-resistant Escherichia coli BW25113 assessed as potentiation of erythromycin-induced antibacterial activity by measuring erythromycin MIC at 64 ug/ml by checkerboard titration method (reference value: 64 ug/ml). The note with it: dose 64.0 µg/ml.
Series [13] shares this target. Put plainly: Inhibition of AcrB in multidrug-resistant Escherichia coli BW25113 assessed as potentiation of tetraphenylphosphonium-induced antibacterial activity by measuring tetraphenylphosphonium MIC at 32 ug/ml by checkerboard titration method (reference value: 1024 ug/ml). To be noted: dose 32.0 µg/ml.
Series [14] has the same target. As to the kind of experiment: Inhibition of AcrB in multidrug-resistant Escherichia coli BW25113 assessed as potentiation of levofloxacin-induced antibacterial activity by measuring levofloxacin MIC at 64 ug/ml by checkerboard titration method (reference value: 0.06 ug/ml). The note with it: dose 64.0 µg/ml.
Series [15] has as its system Cell membrane. As to the kind of experiment: Induction of inner membrane permeabilization in wild type Escherichia coli BW25113 assessed as perturbation of proton motive force at 128 ug/ml measured after 10 mins in presence of CCCP and glucose by Di0C2(3) probe based fluorescence assay. The note with it: escherichia coli bw25113, 10 min, dose 128 µg/ml. In outline: as §1

Turning to `Cc1ccccc1COc1cccc2c3c(c(-c4nnco4)cc12)CCC(C)(C)O3`, the MIC in [1] was 16 mg/L (≈ 40 µM); in series [2], 16 mg/L; in series [3], 8 mg/L; in series [4], over 512 mg/L; in series [5] it was 0.06 mg/L; in series [7], over 128 mg/L. Further, the MIC in series [8] came to 0.06 mg/L; in series [9] it was 16 mg/L (≈ 40 µM); in series [10], 32 mg/L; in series [11], 0.06 mg/L; in [12], 32 mg/L; in [13] it was 512 mg/L. For the same molecule, the MIC in series [14] came out at 0.06 mg/L. In series [6], the Activity result is reported as “Not Active”.

`CC1(C)CCc2c(Cn3cnnn3)cc3c(OCc4ccc([N+](=O)[O-])cc4)cccc3c2O1`: the MIC in [1] is 16 mg/L (≈ 35.9 µM); in [2], 64 mg/L; in series [3] it was 8 mg/L; in [4], over 512 mg/L; in [5] it was 0.06 mg/L; in series [7], over 128 mg/L. Besides, the MIC in series [8] came to 0.06 mg/L; in [9] it was 16 mg/L (≈ 35.9 µM); in series [10] it was 64 mg/L; in series [11] it was 0.06 mg/L; in [12], 64 mg/L; in series [13], 1020 mg/L. In series [14], the MIC was found to be 0.06 mg/L. For the same molecule, the Activity result in series [15] was “Not Active”.

Turning to `CNC(=O)c1ccc(COc2cccc3c4c(c(Cn5cnnn5)cc23)CCC(C)(C)O4)cc1`, the MIC was 16 mg/L (≈ 35 µM) in series [1]; 32 mg/L in [2]; 4 mg/L in series [3]; over 512 mg/L in series [4]; 0.06 mg/L in series [5]; over 128 mg/L in series [7]. Further, the MIC in [8] stood at 0.06 mg/L; in [9] it was 16 mg/L (≈ 35 µM); in series [10] it was 64 mg/L; in series [11] it was 0.06 mg/L; in series [12], 64 mg/L; in [13] it was 1020 mg/L. Besides, in series [14], the MIC was 0.06 mg/L. In addition, the Activity result in series [15] was “Not Active”.

On to `CC1(C)CCc2c(Cn3cnnn3)cc3c(OCc4ccccc4)cccc3c2O1`, for which the MIC in series [1] was 16 mg/L (≈ 40 µM); in series [2], 64 mg/L; in [3] it was 4 mg/L; in [4], over 512 mg/L; in series [5] it was 0.06 mg/L; in [7] it was over 128 mg/L. In addition, the MIC in [8] was found to be 0.06 mg/L; in series [9], 16 mg/L (≈ 40 µM); in series [10] it was 64 mg/L; in [11], 0.03 mg/L; in [12], 64 mg/L; in series [13], 1020 mg/L. Moreover, the MIC in series [14] is 0.06 mg/L. For the same molecule, the Activity result in [15] is given as “Not Active”.

For `C=CC(=O)Nc1ccc(COc2cccc3c4c(c(Cn5cnnn5)cc23)CCC(C)(C)O4)cc1`, the MIC in series [1] was 16 mg/L (≈ 34.1 µM); in series [2] it was 32 mg/L; in series [3], 4 mg/L; in series [4], over 512 mg/L; in series [5], 0.06 mg/L; in series [7], over 128 mg/L. The MIC in series [8] was 0.06 mg/L; in [9], 16 mg/L (≈ 34.1 µM); in [10] it was 32 mg/L; in [11], 0.06 mg/L; in series [12] it was 32 mg/L; in series [13], 1020 mg/L. In addition, in [14], the MIC stood at 0.06 mg/L. The Activity entry in series [15] is given as “Not Active”.

On to `COc1cccc(COc2cccc3c4c(c(-c5nnco5)cc23)CCC(C)(C)O4)c1`, for which the MIC in [1] is 16 mg/L (≈ 38.4 µM); in series [2] it was 32 mg/L; in series [3] it was 8 mg/L; in [4] it was over 512 mg/L; in [5] it was 0.06 mg/L; in [7] it was over 128 mg/L. Also, the MIC was determined as 0.06 mg/L in series [8]; 16 mg/L (≈ 38.4 µM) in series [9]; 64 mg/L in series [10]; 0.06 mg/L in [11]; 64 mg/L in series [12]; 1020 mg/L in series [13]. The MIC in series [14] turned out to be 0.06 mg/L. In addition, the Activity entry in series [15] is “Not Active”.

As to `CC1CN(C(=O)c2cc3c(OCc4ccc(Br)cc4)cccc3c3c2CCC(C)(C)O3)CC(C)O1` (stereo unspecified), the MIC in [1] is 16 mg/L (≈ 29.7 µM); in [2], 32 mg/L; in series [3], 8 mg/L; in series [4], over 512 mg/L; in [5] it was 0.06 mg/L; in series [7] it was over 128 mg/L. Also, the MIC in [8] was 0.06 mg/L; in series [9], 16 mg/L (≈ 29.7 µM); in series [10], 64 mg/L; in series [11], 0.06 mg/L; in [12] it was 64 mg/L; in series [13] it was 1020 mg/L. Also, in series [14], the MIC is 0.06 mg/L. For the same molecule, the Activity entry in series [15] is reported as “Not Active”.

Turning to `CC1(C)CCc2c(Cn3cnnn3)cc3c(OCc4ccc(OC(F)(F)F)cc4)cccc3c2O1`, the MIC in series [1] was 16 mg/L (≈ 33 µM); in series [2], 32 mg/L; in series [3], 8 mg/L; in series [4], over 512 mg/L; in series [5] it was 0.06 mg/L; in series [7] it was over 128 mg/L. The MIC turned out to be 0.06 mg/L in series [8]; 16 mg/L (≈ 33 µM) in [9]; 64 mg/L in [10]; 0.06 mg/L in series [11]; 64 mg/L in series [12]; 1020 mg/L in [13]. Further, in series [14], the MIC came out at 0.06 mg/L. Besides, the Activity entry in [15] was “Not Active”.

Regarding `CC1(C)CCc2c(-c3nnco3)cc3c(OCc4ccc([N+](=O)[O-])cc4)cccc3c2O1`, the MIC in series [1] was 16 mg/L (≈ 37.1 µM); in series [2] it was 32 mg/L; in series [3], 8 mg/L; in [4] it was over 512 mg/L; in [5], 0.06 mg/L; in series [7], over 128 mg/L. Further, the MIC turned out to be 0.06 mg/L in series [8]; 16 mg/L (≈ 37.1 µM) in [9]; 64 mg/L in [10]; 0.06 mg/L in series [11]; 32 mg/L in [12]; 1020 mg/L in series [13]. Also, the MIC in series [14] worked out at 0.06 mg/L. For the same molecule, the Activity entry in series [15] is listed as “Not Active”.
